Data on 1 compound can be found in ChEMBL document CHEMBL4024754, “Development of Potent, Protease-Resistant Agonists of the Parathyroid Hormone Receptor with Broad β Residue Distribution” (J Med Chem, 2017).

Structures are written as SMILES. Active and inactive are the calls of the source. Numbered stars: 1 amine (or outer) side, 2 acyl side, 3 side chain; on linkers, the order of the positions; unused ones are H or OH. Square brackets hold non-standard residues; d marks the D form. Peptide text beside a SMILES is read from it. * marks the point of attachment. NH(1S,2S-2-CONH2-cPent) = NC(=O)[C@H]1CCC[C@@H]1N*; ACPC(1S,2S) = N[C@H]1CCC[C@@H]1C(=O)*; X1 = O=C([C@H]1CCC[C@@H]1N[*:1])[*:2]; X2 = O=C([C@H]1CNC[C@@H]1N[*:1])[*:2]; hArg = N=C(N)NCCCC[C@H](N)C(=O)O; Aib = CC(C)(N)C(=O)O

Series [1] has as its target T1, Parathyroid hormone/parathyroid hormone-related peptide receptor (Homo sapiens, UniProt Q03431).
T1 sequence (Q03431 whole entry): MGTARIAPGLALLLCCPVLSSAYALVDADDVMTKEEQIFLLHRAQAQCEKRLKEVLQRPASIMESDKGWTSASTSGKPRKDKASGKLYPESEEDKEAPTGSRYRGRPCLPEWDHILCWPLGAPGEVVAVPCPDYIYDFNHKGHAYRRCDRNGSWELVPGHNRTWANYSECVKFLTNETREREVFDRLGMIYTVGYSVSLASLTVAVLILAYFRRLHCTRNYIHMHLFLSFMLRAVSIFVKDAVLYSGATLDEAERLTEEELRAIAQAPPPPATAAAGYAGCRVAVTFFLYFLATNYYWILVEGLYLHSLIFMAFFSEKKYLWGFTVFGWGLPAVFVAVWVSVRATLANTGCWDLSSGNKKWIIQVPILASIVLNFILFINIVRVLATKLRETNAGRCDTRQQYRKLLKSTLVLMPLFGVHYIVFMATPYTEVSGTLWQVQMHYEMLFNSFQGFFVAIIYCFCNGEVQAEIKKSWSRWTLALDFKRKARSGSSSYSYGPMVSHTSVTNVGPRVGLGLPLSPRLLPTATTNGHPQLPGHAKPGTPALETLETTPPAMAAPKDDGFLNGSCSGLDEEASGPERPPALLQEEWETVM
Put plainly: Agonist activity at human PTH1 receptor expressed in human GP2.3 cells assessed as induction of cAMP after 12 to 20 mins by luciferase reporter gene assay. The class given is functional, cell-based. The following applies: read-out: EC50. For orientation: Reporter assays use an easily measured gene product as a stand-in for the process of interest.

Series [2] addresses T2, Parathyroid hormone/parathyroid hormone-related peptide receptor (Homo sapiens) (UniProt Q03431).
T2 sequence (whole entry): T1 sequence (Q03431 whole entry)
Put plainly: Agonist activity at human PTH1 receptor expressed in human GP2.3 cells assessed as induction of cAMP after 12 to 20 mins by luciferase reporter gene assay relative to PTH(1 to 34 residues)-NH2. Format: functional, cell-based.

The nature of series [3]: Drug metabolism in Sprague-Dawley rat kidney homogenates assessed as protease-mediated metabolite formation at 12 uM after 4 hrs by MALDI-TOF-MS analysis. The class given is ADME, tissue-based. The note with it: tissue homogenate. The procedure, abridged:
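Perfused female Sprague-Dawley kidney homogenate in 50 mM Tris-HCl pH 7.4, diluted to 2.5 mg protein/mL. Peptide spiked at 50 μg/mL (~12 μM) and incubated at 37 °C. Timed samples quenched with equal volume 1% TFA, centrifuged, dried, reconstituted in 0.1% formic acid, mixed with DHB matrix. Fragments identified by MALDI-TOF MS.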

In series [4] the target is T2, Parathyroid hormone/parathyroid hormone-related peptide receptor (Homo sapiens). Put plainly: Agonist activity at human PTH1 receptor expressed in human GP2.3 cells assessed as induction of cAMP at 12 uM preincubated with Sprague-Dawley rat kidney homogenates for 60 mins followed by compound transfer to GP2.3 cells measured after 12 to 20 mins by luciferase reporter gene assay. Format: functional, cell-based. Summed up:
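Female Sprague-Dawley rat kidney homogenate (50 mM Tris-HCl pH 7.4, 2000g supernatant). 1 mM peptide stock diluted 1:85 (~12 μM), incubated at indicated times. Quenched 1:1 with acetonitrile/TFA solution, diluted to 1000−1 nM, and added 1:10 to GP2.3 cells preincubated 30 min with 0.5 mM D-luciferin. Sigmoidal variable-slope fit. Two replicates.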

A further series has as its system pepsin. Put plainly: Stability in simulated gastric fluid assessed as pig pepsin-mediated proteolysis by measuring half life at 40 uM by RP-HPLC analysis. The class given is ADME, Sus scrofa. The following applies: simulated gastric fluid with pig pepsin. The procedure, abridged:
(§1)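 Peptide at 200 μM (from 1 mM stock in 10 mM acetic acid) incubated at 37 °C in fresh SGF (NaCl, porcine pepsin, HCl, pH ~1.2). Quenched by 10× PBS to neutral pH (40 μM). Duplicate reactions. Intact peptide measured by RP-HPLC peak area. For bioactivity, samples diluted into CO2-independent medium and added to luciferin-loaded GP2.3 cells at 100 nM−0.1 nM final.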

The target in series [5] is T2, Parathyroid hormone/parathyroid hormone-related peptide receptor (Homo sapiens). The experiment in a line: Agonist activity at human PTH1 receptor expressed in human GP2.3 cells assessed as induction of cAMP at 0.1 to 100 nM preincubated with SGF for 4 hrs followed by compound transfer to GP2.3 cells by luciferase reporter gene assay. The class given is functional, cell-based. The procedure, abridged: as §1

Series [6] has the same target. The experiment in a line: Agonist activity at human PTH1 receptor expressed in human GP2.3 cells assessed as induction of cAMP at 0.1 to 100 nM preincubated with SIF for 10 mins followed by compound transfer to GP2.3 cells by luciferase reporter gene assay. The class given is functional, cell-based. Summed up:
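Simulated intestinal fluid containing pancreatin, pH 6.8, prepared fresh and kept at 37 °C. Peptide incubated in it as for gastric fluid. Quenched 1:1 with 50% acetonitrile/1% TFA. Quenched samples serially diluted in CO2-independent medium and applied to luciferin-preloaded GP2.3 cells at 100−0.1 nM final. Luminescence read. Two technical replicates.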

In series [7] the test system is Mus musculus. Put plainly: In vivo induction of excessive bloodstream calcium concentration in CD1 mouse at 20 nmol/kg, sc up to 2 hrs by Ca2+/pH analyzer. Format: organism-based. The procedure, abridged: (§2)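 Female CD1 mice (9−12 weeks), n = 5, given 20 nmol/kg subcutaneously in 10 mM citrate/150 mM NaCl/0.05% Tween-80, pH 5.0. Tail vein blood taken before and at times after dosing. Ca2+ measured by Ca2+/pH analyzer. One-way ANOVA with Dunnett's test vs vehicle. Mean ± SEM.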

In series [8] the test system is Mus musculus. Put plainly: In vivo induction of excessive bloodstream calcium concentration in CD1 mouse at 20 nmol/kg, sc after 2 hrs by Ca2+/pH analyzer. The class given is organism-based. The procedure, abridged: as §2
The next series relates to Blood. The experiment in a line: Drug level in CD1 mouse blood at 20 nmol/kg, sc measured up to 2 hrs. The following applies: in vivo. The class given is ADME, organism-based. The procedure, abridged: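 Female CD1 mice, n = 5, 20 nmol/kg subcutaneously in citrate/NaCl/Tween-80 vehicle, pH 5.0. 2 μL serum from timed bleeds, mixed with CO2-independent medium, added to GP2.3 cells. Luminescence converted to peptide concentration via a standard curve.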

Series [9] concerns the target T2, Parathyroid hormone/parathyroid hormone-related peptide receptor (Homo sapiens). Put plainly: Displacement of [125I]-PTH(1 to 34 residues) from R0 state of human PTHR1 expressed in African green monkey COS7 cell membranes incubated for >1 hr in presence of GTPgammaS by gamma radiation method. On the technique in general: Displacement assays read how much labelled ligand stays bound in the presence of the test substance.

Series [10] in a line: Half life in Sprague-Dawley rat kidney homogenates at 12 uM by HPLC-MS analysis. The class given is ADME, tissue-based. The procedure, abridged:
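Kidney homogenate (2.5 mg protein/mL, pH 7.4 Tris) spiked with peptide at 50 μg/mL (~12 μM), 37 °C, sampled 0−120 min. […] C18 UHPLC–Orbitrap MS quantified via y32 ion area ratio against calibration standards. Exponential decay fit, mean ± SD of two replicates.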

Series [11] deals with T2, Parathyroid hormone/parathyroid hormone-related peptide receptor (Homo sapiens). Put plainly: Agonist activity at human PTH1 receptor expressed in human GP2.3 cells assessed as induction of cAMP at 0.1 to 100 nM preincubated with protease activity quenched SGF up to 4 hrs followed by compound transfer to GP2.3 cells by luciferase reporter gene assay. The class given is functional, cell-based. Summed up: (§3)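 Control samples: simulated gastric fluid neutralized with 10× PBS, or intestinal fluid mixed with acetonitrile/TFA quench solution, before adding peptide. Gastric controls held up to 4 h. Then diluted and tested on luciferin-loaded GP2.3 cells at 100−0.1 nM final, alongside freshly prepared peptide.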

Series [12] shares this target. Put plainly: Agonist activity at human PTH1 receptor expressed in human GP2.3 cells assessed as induction of cAMP at 0.1 to 100 nM preincubated with protease activity quenched SIF followed by compound transfer to GP2.3 cells by luciferase reporter gene assay. Format: functional, cell-based. Summed up: as §3

As for `CSCC[C@H](NC(=O)[C@H]1CCC[C@@H]1NC(=O)[C@H](CCC(N)=O)NC(=O)[C@H]1CCC[C@@H]1NC(=O)[C@H](CCC(=O)O)NC(=O)C(C)(C)NC(=O)[C@@H](NC(=O)[C@H]1CCC[C@@H]1N)C(C)C)C(=O)N[C@@H](Cc1cnc[nH]1)C(=O)N[C@@H](CCC(N)=O)C(=O)N[C@@H](CCCCNC(=N)N)C(=O)N[C@@H](C)C(=O)N[C@@H](CCCCN)C(=O)N[C@H]1CCC[C@@H]1C(=O)N[C@@H](CC(C)C)C(=O)N[C@@H](CC(N)=O)C(=O)N[C@@H](CO)C(=O)N[C@H]1CCC[C@@H]1C(=O)N[C@@H](CCCNC(=N)N)C(=O)N[C@@H](CCCNC(=N)N)C(=O)N[C@H](C(=O)N[C@H]1CNC[C@@H]1C(=O)N[C@@H](Cc1c[nH]c2ccccc12)C(=O)N[C@@H](CC(C)C)C(=O)N[C@@H](CCCNC(=N)N)C(=O)N[C@H]1CNC[C@@H]1C(=O)N[C@@H](CCCCN)C(=O)N[C@@H](CC(C)C)C(=O)N[C@@H](CCC(N)=O)C(=O)N[C@H]1CCC[C@@H]1C(=O)N[C@H](C(=O)N[C@@H](Cc1cnc[nH]1)C(=O)N[C@@H](CC(N)=O)C(=O)N[C@H]1CCC[C@@H]1C(N)=O)C(C)C)C(C)C` ({ACPC(1S,2S)}-V[Aib]E[X1]Q[X1]MHQ[hArg]AK[X1]LNS[X1]RRV[X2]WLR[X2]KLQ[X1]VHN-{NH(1S,2S-2-CONH2-cPent)}), the EC50 (in general, the concentration needed to bring the measured effect to its halfway point) in series [1] was 0.48 to 0.78 nM. In addition, in series [2], the fold change (FC) was 7.1 to 9.5. For the same compound, in series [3], the Drug metabolism entry was “Metabolite_Notdetected”. The outcome in series [4], in series [5], in series [6], in [11] and in [12] was Active. Further, the half-life (as a rule, the time needed for the level to fall by half in the phase considered) at 40 µM in the series on pepsin was 4 h. In addition, the Activity entry is reported as “Toxic” in the series with Mus musculus [7] and “Non-Toxic” in the series on Mus musculus [8]. Besides, the Drug uptake result in the series with Blood is recorded as “Not Active”. Besides, the inhibition entry in series [9] is “Active”. In series [10], this compound displayed a half-life at 12 µM of 0.517 h.
